# ChEMBL document CHEMBL1138697, “Development of a new class of potential antiatherosclerosis agents: NO-donor antioxidants” (Bioorg Med Chem Lett, 2004)
# How the values were obtained:
# Rattus norvegicus [1] = organism: Rattus norvegicus; assay: Tested for inhibition of ferrous salt/ascorbate induced lipidic peroxidation of membrane lipid of rat hepatocytes; assay type: functional; conditions: Hepatocyte
# How it was run: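 Rat liver microsomes (male Wistar, 200-250 g) were prepared by differential centrifugation and used at 2 mg prot/mL. Incubation was at 37°C, pH 7.4, Tris-HCl/KCl, with 100 μM ascorbate and compounds in DMSO (≤5%). TBARS were read at 543 nm against an MDA standard, using the 30-min plateau. IC50 came from % inhibition vs control by non-linear regression.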
# Rattus norvegicus [2] = organism: Rattus norvegicus; assay: Vasodilating activity in rat aorta strip in absence of 1H-[1,2,4]oxadiazolo[4,3-a]quinoxalin-1-one (ODQ); assay type: functional, organism-based
# How it was run: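 Rat aortic strips were precontracted with 1 μM L-phenylephrine and relaxation was measured. The method follows an earlier published procedure with minor changes.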
# Rattus norvegicus [3] = organism: Rattus norvegicus; assay: Vasodilating activity in rat aorta strip in presence of 1H-[1,2,4]oxadiazolo[4,3-a]quinoxalin-1-one (ODQ); assay type: functional, organism-based
# How it was run: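 Rat aortic strips were precontracted with 1 μM L-phenylephrine. ODQ 1 μM was added to the bath at least 5 min before contraction, in a separate series of experiments, and relaxation was then measured.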
SMILES,IC50 (Rattus norvegicus [1]) [µM],EC50 (Rattus norvegicus [2]) [µM],EC50 (Rattus norvegicus [3]) [µM]
CC(C)(C)c1cc(CCCOc2no[n+]([O-])c2S(=O)(=O)c2ccccc2)cc(C(C)(C)C)c1O,2,0.11,4.8
CC(C)(C)c1cc(CCCO[N+](=O)[O-])cc(C(C)(C)C)c1O,2,40,–
Cc1c(C)c2c(c(C)c1O)CCC(C)(COCCCO[N+](=O)[O-])O2 (stereo unspecified),0.15,1.2,–
O=[N+]([O-])OCCCc1ccc(O)cc1,143,1,–
O=S(=O)(c1ccccc1)c1c(OCCCc2ccc(O)cc2)no[n+]1[O-],47,0.01,0.36
Cc1c(C)c2c(c(C)c1O)CCC(C)(COc1no[n+]([O-])c1S(=O)(=O)c1ccccc1)O2 (stereo unspecified),0.49,0.04,0.67
CCOc1no[n+]([O-])c1S(=O)(=O)c1ccccc1,110,0.01,1.2
Cc1c(C)c2c(c(C)c1O)CCC(C)(C)O2 [APC-100],0.17,–,–
Cc1cc(C(C)(C)C)c(O)c(C(C)(C)C)c1 [BUTYLATED HYDROXYTOLUENE],1.7,–,–
Cc1ccc(O)cc1 [p-CRESOL],290,–,–
